An excerpt weighted towards active compounds, which were near 3% of everything screened.
TRPC4 PAM = positive allosteric modulators of TRPC4, primary screen, cell-based, mouse TRPC4beta, HEK293 mu-opioid, Fluo-4 calcium; AID 2227, 2009; Short transient receptor potential channel 4 (Mus musculus), Q9QUQ5; B-score at 10 µM; DAMGO EC20, Fluo-4 Ca2+ flux; hits give high values; 310,000 compounds, 0.42% hits;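 active = B-score of calcium response area above 5 SD of library B-scores, with initial fluorescence ratio within 5 SD of library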;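 note: B-score of integrated fluorescence ratio over time as area under calcium response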
Kir21 block = inhibitors of mouse Kir2.1 inward-rectifier potassium channel; HEK293-Kir2.1, FluxOR thallium flux fluorescence; hits give low values; B-score at 10 µM; AID 1672, 2009; 310,000 compounds, 0.85% hits; Inward rectifier potassium channel 2 (Mus musculus), P35561;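 active = fluorescence ratio B-score at or below minus 3 SD of library scores, with starting-brightness B-score within 2 SD, cut at about -4.2 in these data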;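 note: channel flux triggered by added potassium and thallium sulfate stimulus; B-score of peak minus minimum fluorescence over baseline after thallium stimulus; more negative B-score means stronger Kir2.1 block with less thallium influx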
TRPC4 agonist = activators of mouse TRPC4 channel, primary screen, Fluo4 calcium, HEK293 TRPC4beta/mu-opioid cells. Short transient receptor potential channel 4 (Mus musculus), Q9QUQ5. Fluo4 calcium fluorescence; hits give high values. B-score at 10 µM. 310,000 compounds, 0.49% hits;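 active = B-score above 5 SD of library B-scores, and initial fluorescence ratio not above library mean plus 5 SD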;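 note: positive B-score marks a calcium rise read as TRPC4 activation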
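Incubation: 45 min room-temperature Fluo4 loading, 110 s read / System: HEK293 cells stably co-expressing mouse TRPC4beta and mu-opioid receptor / Signal: Fluo4 fluorescence, kinetic / Control set: buffer (low) and maximal DAMGO (high) / Measure: integrated baseline-normalised fluorescence ratio, converted to per-well B score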
TRPC6 inhibitor = mouse TRPC6 channel inhibitors, primary screen, cell-based, HEK293, membrane potential dye; Short transient receptor potential channel 6 (Mus musculus), Q61143; ACh-evoked depolarization; hits give low values; B-score at 10 µM; 310,000 compounds, 1.1% hits; AID 2553, 2010;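 active = B-score under library mean minus 3 SD, initial fluorescence not abnormally high, positive integrated signal ratio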;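 note: B-score derived from integrated fluorescence ratio over the kinetic read; more negative B-score means stronger inhibition of depolarization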
Target sequence (Q61143 whole entry, looked up): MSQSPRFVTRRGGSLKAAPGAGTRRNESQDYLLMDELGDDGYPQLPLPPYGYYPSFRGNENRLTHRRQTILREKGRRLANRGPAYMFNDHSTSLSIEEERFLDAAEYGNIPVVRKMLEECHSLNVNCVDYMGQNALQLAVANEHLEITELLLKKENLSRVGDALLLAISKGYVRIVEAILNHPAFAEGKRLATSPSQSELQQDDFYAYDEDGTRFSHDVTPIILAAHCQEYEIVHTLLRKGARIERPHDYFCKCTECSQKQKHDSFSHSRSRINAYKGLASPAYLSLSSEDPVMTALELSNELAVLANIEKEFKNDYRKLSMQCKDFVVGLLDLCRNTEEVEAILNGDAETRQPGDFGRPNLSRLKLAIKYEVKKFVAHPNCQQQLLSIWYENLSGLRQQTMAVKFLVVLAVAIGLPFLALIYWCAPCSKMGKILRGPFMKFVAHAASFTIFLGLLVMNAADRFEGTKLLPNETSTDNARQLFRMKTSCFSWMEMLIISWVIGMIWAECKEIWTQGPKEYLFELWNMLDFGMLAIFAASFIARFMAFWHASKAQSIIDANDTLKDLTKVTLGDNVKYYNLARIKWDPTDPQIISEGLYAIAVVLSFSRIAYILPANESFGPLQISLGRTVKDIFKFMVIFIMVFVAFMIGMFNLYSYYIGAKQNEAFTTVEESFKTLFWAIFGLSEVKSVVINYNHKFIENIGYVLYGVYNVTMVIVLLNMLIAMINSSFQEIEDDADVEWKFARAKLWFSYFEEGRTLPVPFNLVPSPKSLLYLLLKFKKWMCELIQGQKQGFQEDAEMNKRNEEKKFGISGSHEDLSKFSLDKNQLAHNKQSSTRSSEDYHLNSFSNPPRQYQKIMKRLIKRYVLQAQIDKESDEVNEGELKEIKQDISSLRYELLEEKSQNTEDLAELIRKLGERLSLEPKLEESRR
TRPC6 act = mouse TRPC6 channel activators, primary screen, cell-based, HEK293, membrane potential dye | Short transient receptor potential channel 6 (Mus musculus), Q61143 | HEK293-TRPC6 membrane potential dye fluorescence; hits give high values | B-score at 10 µM | 310,000 compounds, 0.13% hits | AID 2550, 2010;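 active = B-score of the integrated fluorescence ratio above library mean plus 3 SD, and starting fluorescence ratio within library mean plus 5 SD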;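 note: higher score means more depolarization so channel activation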
TRPC4 inh = inhibitors of mouse TRPC4 channel, primary screen, Fluo4 calcium, HEK293 TRPC4beta/mu-opioid cells; Short transient receptor potential channel 4 (Mus musculus), Q9QUQ5; DAMGO-evoked Fluo4 calcium flux; hits give low values; B-score at 10 µM; 300,000 compounds, 0.39% hits; AID 2247, 2010;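 active = B-score over 3 SD under the library average, no early fluorescence shift, positive overall ratio signal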
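Assay system: HEK293 cells with stable TRPC4beta plus mu-opioid receptor expression. Dosing: single dose. Measured by: Fluo4 Ca2+ flux fluorescence. Also added: DAMGO in two steps, submaximal then maximal. Read-out: B score from integrated Fluo4 fluorescence ratio.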
TRPC4 spec 2 = second check of whether TRPC6 inhibitors also affect mouse TRPC4; shares compounds with TRPC6 inhibitor; HEK293 TRPC4/MOR, membrane potential dye fluorescence; channel activated by saturating DAMGO dose; inhibition, % at 10 µM; 920 compounds, 42% hits;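 active = compounds whose fluorescence signal differed from control wells by over 3 SD, either direction, in both duplicate plates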
TRPC4 spec = mouse TRPC4 modulation by TRPC6 hits, confirmation, selectivity assay for TRPC6 inhibitor project, cell-based, HEK293 TRPC4/mu-opioid, membrane potential dye | shares compounds with TRPC6 inhibitor | membrane potential fluorescence | activity change, negative = inhibition, % at 10 µM | 920 compounds, 61% hits | AID 2777, 2010;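 active = rise or fall in signal beyond 3 SD of buffer-only wells in both replicate plates, either sign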;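 note: integrated kinetic ratio of fluorescence range over baseline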
HEK293 MPD ctr 2-1 = nonspecific membrane potential effects, parental HEK293, confirmation, counter-screen for TRPC6 inhibitor project, cell-based, second counter screen. parental HEK293 membrane potential dye fluorescence; maximal acetylcholine challenge after compound addition. AID 2779, 2010. shares compounds with TRPC6 inhibitor. 920 compounds, 31% hits. signal change vs control, % at 10 µM;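 active = membrane potential signal moving either way by over 3 SD of the maximum-effect control, in both duplicate plates, meaning non-specific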
HEK293 MPD ctr-1 = membrane potential modulation in parental HEK293, confirmation, counter-screen for TRPC6 inhibitor project, cell-based; shares compounds with TRPC6 inhibitor; parental HEK293 membrane potential dye fluorescence; membrane potential signal change, % at 10 µM; 920 compounds, 60% hits;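 active = membrane potential signal shifting up or down by more than 3 SD of buffer-only wells, on both duplicate plates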
HEK293 MPD ctr-2 = parental HEK293 membrane potential modulation, confirmation, counter-screen for TRPC6 modulator project, cell-based; shares compounds with TRPC6 inhibitor; membrane potential dye fluorescence; membrane potential signal change, % at 10 µM; 2,400 compounds, 51% hits;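 active = membrane potential signal moves up or down beyond 5 SD from buffer-only wells, on both duplicate plates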
HEK293 MPD ctr 2-2 = parental HEK293 nonspecific activity of TRPC6 modulators, second screen; shares compounds with TRPC6 inhibitor; inhibition, % at 10 µM; membrane potential dye fluorescence; after compound, maximal acetylcholine stimulation; AID 488926; 2,400 compounds, 14% hits;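 active = membrane potential signal drops by more than 5 SD from the mean control signal, in both duplicate plates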;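 note: plate controls were acetylcholine ECmax control wells for no effect and buffer only wells for full effect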
TRPC4 ctr mod = TRPC4 modulation by TRPC6 hit compounds, confirmation, selectivity assay for TRPC6 modulator project, cell-based, HEK293 TRPC4/mu-opioid, membrane potential dye, mouse | shares compounds with TRPC6 inhibitor | membrane potential fluorescence | percent change from control (negative = decrease, positive = increase), % at 10 µM | 2,400 compounds, 69% hits | AID 488927, 2010;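 active = membrane potential signal moved up or down beyond 5 SD of buffer control wells, in both duplicate plates, actives on both sides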;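 note: plate controls were assay buffer wells for no effect and DAMGO maximal-effect wells for full effect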
TRPC4/MOR inh 2 = second selectivity test of TRPC6 modulators against mouse TRPC4 | HEK293 TRPC4/mu-opioid, membrane potential dye fluorescence; stimulated with maximal-effect DAMGO | 2,400 compounds, 55% hits | shares compounds with TRPC6 inhibitor | inhibition, % at 10 µM;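 active = drop in membrane potential signal beyond 5 SD of the control wells in both duplicate plates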;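 note: TRPC4 counter screen for TRPC6 hits run under conditions tuned for TRPC6 not TRPC4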
TRPC6 block conf = mouse TRPC6 channel inhibitors, confirmation, HEK293 cells, membrane potential dye, duplicate | shares compounds with TRPC6 inhibitor | ACh-evoked depolarization | inhibition, % at 10 µM | 3,300 compounds, 43% hits | AID 488960, 2010;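 active = fluorescence ratio falls more than 5 SD below the full-stimulation control mean, in both duplicate runs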;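 note: integrated fluorescence ratio of peak minus minimum over baseline after agonist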
TRPC6 act conf = mouse TRPC6 channel activators, confirmation, HEK293 cells, membrane potential dye, duplicate; shares compounds with TRPC6 inhibitor; HEK293-TRPC6 membrane potential dye fluorescence, FDSS; activation, % at 10 µM; 2,800 compounds, 11% hits; AID 488961, 2010;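 active = ratio signal rise beyond 5 SD above unstimulated control wells' mean, seen in both duplicate runs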;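 note: plate controls were buffer EC0 wells for no effect and acetylcholine ECmax response for full effect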
* hit, by the source's call; i = inactive; . = no result given; + = active, no number.

SMILES | TRPC4 PAM | Kir21 block | TRPC4 agonist | TRPC6 inhibitor | TRPC6 act | TRPC4 inh | HEK293 MPD ctr-2 | HEK293 MPD ctr 2-2 | TRPC4 ctr mod | TRPC4/MOR inh 2 | TRPC6 block conf | TRPC6 act conf | others
COc1cccc(OCc2cc(C(=O)N(Cc3ccccc3)CC3CC3)no2)c1 | i | 1.1 | i | -5.16* | i | i | 131.0%* | i | 26.5%* | i | i | .
CC(C)c1nc(N2CCOCC2)c(C#N)c2c1CCCC2 | i | -2.21 | i | -5.5* | i | i | i | i | 18.0%* | i | i | .
CCOC(=O)c1cc2c(=O)n3ccccc3nc2n(CC(C)C)c1=NC(=O)c1ccco1 | i | -0.25 | i | i | i | i | . | . | . | . | . | .
O=C(Nc1ccccc1)Nc1ccccc1C(=O)NCCCN1CCOCC1 | i | -0.06 | i | i | i | i | . | . | . | . | . | .
Cc1ccc2nc3c(cc(C(=O)NCCN4CCOCC4)c(=N)n3CCCN3CCOCC3)c(=O)n2c1 | i | 1.31 | i | -7.48* | i | i | . | . | . | . | 82.6%* | . | TRPC4 spec 2=72.0%*;TRPC4 spec=i;HEK293 MPD ctr 2-1=-173.5%*;HEK293 MPD ctr-1=i
O=c1[nH]c2ccccc2c(O)c1-c1ccccc1 | i | -0.5 | i | i | i | i | . | . | . | . | . | .
COc1ccc(C(=O)NCc2nnc(SCC(=O)c3ccccc3)n2C)cc1OC | i | 0.4 | i | i | i | i | . | . | . | . | . | .
COc1cc2c(cc1OC)CN(C(=O)c1cc(S(=O)(=O)N3CCOCC3)c(Cl)cc1Cl)CC2 | i | 1.04 | i | i | i | i | . | . | . | . | . | .
Cc1ccccc1C(=O)NNc1ccc(-c2csnn2)cc1 | i | -0.06 | i | i | i | i | . | . | . | . | . | .
O=C1CC(c2ccc(F)cc2)CC(O)=C1C=NCCN1CCNCC1 (stereo not drawn) | i | 0.08 | i | i | i | i | . | . | . | . | . | .
CCC(C)(C)NC(=O)C(c1ccc(C)o1)N(Cc1cccs1)C(=O)Cn1nnc2ccccc21 (stereo not drawn) | i | 0.45 | i | i | 15.2* | i | 341.5%* | i | 80.5%* | i | i | 99.0%*
Cc1[nH]c2c(C)cccc2c1CCNS(=O)(=O)c1cccc([N+](=O)[O-])c1 | i | -0.02 | i | -8.69* | i | i | -100.5%* | i | -26.0%* | 31.5%* | i | i
COc1ccc(-n2c(-c3ccc(Br)cc3)c[n+]3c2SC(C)C3)cc1 (stereo not drawn) | i | 0.32 | i | -5.91* | i | i | -142.5%* | 79.5%* | -21.0%* | 42.0%* | 47.5%* | i
O=[N+]([O-])c1ccc(/C=N/Nc2nc(N3CCCCC3)nc(N3CCCCC3)n2)cc1 | i | 0.08 | i | -5.95* | i | i | i | i | i | i | i | i
CCOC(=O)N1CCC(Nc2ccc3nnc(-c4ccccc4)n3n2)CC1 | i | -1.41 | i | -5.49* | i | i | i | i | i | i | 68.5%* | .
COc1cccc(NC(=O)c2cc(-c3ccc(OC)cc3OC)nc3ccccc23)c1 | i | 0.01 | i | -5.12* | i | i | + | 73.0%* | -94.0%* | 66.5%* | 53.5%* | i
O=C(Cn1cccc1C(=O)c1ccccc1)NCc1ccccc1Cl | i | 0.96 | i | -5.11* | i | i | i | i | i | i | i | i
Cc1ccc(NS(=O)(=O)c2cc(Br)cnc2N)c(Cl)c1 | i | -2.06 | i | i | i | i | . | . | . | . | . | .
CC(C)(CO)C(O)C(=O)NCCCO (stereo not drawn) | i | -0.44 | i | i | i | i | . | . | . | . | . | .
Cc1ccccc1Nc1c(-c2cccnc2)nc2ccccn12 | i | 1.03 | i | -5.57* | i | i | -132.5%* | i | -14.5%* | 65.5%* | i | i
